From ChEMBL document CHEMBL1148788 (J Med Chem, 2007)
Several values for one entry are separate records, joined by “and”; a condition that tells them apart may be missing. Equal values may be shown once. Activity calls are given as the source filed them. The calls are words filed in the database; no cut-off is given here.

Columns and labels:
[1] = Displacement of [3H]methyllycaconitine from chimeric alpha-7nAChR D197A mutant/5HT3A receptor in tsA201 cells; format: cell-based, Homo sapiens
Method in brief: (§1)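 tsA-201 cells transiently transfected with 4 µg WT or mutant α7/5-HT3A chimera and assayed 2 days later. Membranes washed twice at 50000g in 50 mM Tris-HCl pH 7.2. Incubated with 0.5 nM [3H]MLA and compound for 2.5 h at room temperature with shaking; nonspecific binding with 5 mM (S)-nicotine. PEI-soaked GF/C filtration, scintillation counting. Ki derived; duplicate, 3–7 experiments.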

tsA201 [2] = experiment: Displacement of [3H]methyllycaconitine from chimeric alpha-7nAChR W55A/Y195A mutant /5HT3A receptor in tsA201 cells; format: cell-based; conditions: Homo sapiens; method in brief: as §1
[3] = Displacement of [3H]methyllycaconitine from chimeric alpha-7nAChR K145R mutant /5HT3A receptor in tsA201 cells; format: cell-based, Homo sapiens; method in brief: as §1
[4] = Antagonist activity at human alpha7nAChR Y93A mutant co-expressed with human Ric3 in tsA201 cells by FMP assay; format: functional, cell-based
[5] = Antagonist activity at human alpha7 nAChR W149Y mutant co-expressed with human Ric3 in tsA201 cells by FMP assay; format: functional, cell-based
[6] = Antagonist activity at human alpha-7 nAChR Y188A mutant coexpressed with human Ric3 in tsA201 cells by FMP assay; format: functional, cell-based
[7] = Antagonist activity at human alpha-7 nAChR Y195A mutant coexpressed with human Ric3 in tsA201 cells by FMP assay; format: functional, cell-based
[8] = molecular target: Neuronal acetylcholine receptor; alpha4/beta2 (Rattus norvegicus, UniProt P09483+P12390); experiment: Displacement of [3H]epibatidine from rat recombinant alpha-4-beta-2 nAChR in HEK293 cell line; format: cell-based
Neuronal acetylcholine receptor; alpha4/beta2, sequence (P09483 whole entry): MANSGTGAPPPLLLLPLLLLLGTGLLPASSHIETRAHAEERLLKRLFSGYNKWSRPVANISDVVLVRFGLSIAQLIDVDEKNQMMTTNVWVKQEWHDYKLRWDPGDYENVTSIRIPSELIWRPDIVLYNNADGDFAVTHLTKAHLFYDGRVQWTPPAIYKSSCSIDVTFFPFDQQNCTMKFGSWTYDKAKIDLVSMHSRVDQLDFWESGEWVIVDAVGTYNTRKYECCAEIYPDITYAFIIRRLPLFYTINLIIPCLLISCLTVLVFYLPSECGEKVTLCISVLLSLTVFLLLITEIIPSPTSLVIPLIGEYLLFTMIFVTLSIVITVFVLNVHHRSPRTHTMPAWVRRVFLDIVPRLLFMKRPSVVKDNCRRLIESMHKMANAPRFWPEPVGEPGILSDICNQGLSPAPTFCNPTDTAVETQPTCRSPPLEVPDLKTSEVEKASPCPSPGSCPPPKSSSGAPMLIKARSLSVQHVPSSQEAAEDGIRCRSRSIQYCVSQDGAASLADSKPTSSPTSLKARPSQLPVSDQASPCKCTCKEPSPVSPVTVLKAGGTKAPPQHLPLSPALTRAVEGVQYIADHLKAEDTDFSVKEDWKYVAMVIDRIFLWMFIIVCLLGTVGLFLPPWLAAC
Neuronal acetylcholine receptor; alpha4/beta2, sequence (P12390 whole entry): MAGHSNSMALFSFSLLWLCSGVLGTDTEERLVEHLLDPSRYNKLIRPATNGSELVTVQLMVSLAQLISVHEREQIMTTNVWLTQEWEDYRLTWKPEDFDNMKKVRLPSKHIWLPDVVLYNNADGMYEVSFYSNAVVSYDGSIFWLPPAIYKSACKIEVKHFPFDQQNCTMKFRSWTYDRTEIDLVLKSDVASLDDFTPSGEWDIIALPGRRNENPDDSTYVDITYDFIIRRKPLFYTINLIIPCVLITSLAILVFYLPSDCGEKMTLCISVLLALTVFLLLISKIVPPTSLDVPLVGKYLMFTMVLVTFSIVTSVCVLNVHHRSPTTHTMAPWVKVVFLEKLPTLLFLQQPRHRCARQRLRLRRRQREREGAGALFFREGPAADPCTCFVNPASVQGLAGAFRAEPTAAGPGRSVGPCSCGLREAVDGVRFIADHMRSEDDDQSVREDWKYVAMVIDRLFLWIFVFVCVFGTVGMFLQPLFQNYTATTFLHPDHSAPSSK

[9] = molecular target: T1, Neuronal acetylcholine receptor; alpha3/beta4 (Rattus norvegicus, UniProt P04757+P12392); experiment: Displacement of [3H]epibatidine from recombinant rat alpha-3-beta-4 nAChr in HEK293 cell line; format: cell-based
T1 sequence (P04757 whole entry): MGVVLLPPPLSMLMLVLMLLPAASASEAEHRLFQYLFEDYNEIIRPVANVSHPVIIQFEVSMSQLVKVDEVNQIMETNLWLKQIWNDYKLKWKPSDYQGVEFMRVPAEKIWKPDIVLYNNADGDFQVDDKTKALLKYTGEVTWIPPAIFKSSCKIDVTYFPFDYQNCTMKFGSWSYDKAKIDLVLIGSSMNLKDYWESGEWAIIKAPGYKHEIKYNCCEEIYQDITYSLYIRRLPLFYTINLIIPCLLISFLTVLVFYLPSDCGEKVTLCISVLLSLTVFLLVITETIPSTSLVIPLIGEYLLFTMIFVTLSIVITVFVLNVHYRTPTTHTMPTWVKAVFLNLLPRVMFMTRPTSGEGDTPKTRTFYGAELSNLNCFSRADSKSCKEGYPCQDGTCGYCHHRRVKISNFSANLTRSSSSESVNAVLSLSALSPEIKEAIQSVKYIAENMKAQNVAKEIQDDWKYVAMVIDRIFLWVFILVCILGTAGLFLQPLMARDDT
T1 sequence (P12392 whole entry): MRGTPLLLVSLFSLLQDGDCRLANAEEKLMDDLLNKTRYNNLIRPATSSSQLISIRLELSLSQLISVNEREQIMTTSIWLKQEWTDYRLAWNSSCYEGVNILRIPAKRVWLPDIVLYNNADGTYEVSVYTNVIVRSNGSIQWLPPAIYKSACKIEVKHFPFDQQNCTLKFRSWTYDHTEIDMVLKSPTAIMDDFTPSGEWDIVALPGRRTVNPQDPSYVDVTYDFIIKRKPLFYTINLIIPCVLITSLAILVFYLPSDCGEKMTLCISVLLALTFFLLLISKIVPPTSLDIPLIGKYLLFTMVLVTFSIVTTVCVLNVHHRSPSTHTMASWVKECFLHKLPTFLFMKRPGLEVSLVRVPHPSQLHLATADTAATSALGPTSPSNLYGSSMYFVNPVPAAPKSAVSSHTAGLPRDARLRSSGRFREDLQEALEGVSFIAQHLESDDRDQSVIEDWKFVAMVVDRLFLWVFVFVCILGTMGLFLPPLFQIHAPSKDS

[10] = molecular target: Neuronal acetylcholine receptor; alpha4/beta4 (Rattus norvegicus, UniProt P09483+P12392); experiment: Displacement of [3H]epibatidine from recombinant rat alpha-4-beta-4 nAChr in HEK293 cell line; format: cell-based
Neuronal acetylcholine receptor; alpha4/beta4, sequence (P09483 whole entry): as the sequence (P09483 whole entry) above
Neuronal acetylcholine receptor; alpha4/beta4, sequence (P12392 whole entry): as the sequence (P12392 whole entry) above

[11] = molecular target: T2, Neuronal acetylcholine receptor subunit alpha-7 (Homo sapiens, UniProt P36544); experiment: Displacement of [3H]methyllycaconitine from human alpha-7 in tsA201 cells coexpressed with 5HT3A receptor; format: cell-based
Target sequence in this assay (P36544 whole entry): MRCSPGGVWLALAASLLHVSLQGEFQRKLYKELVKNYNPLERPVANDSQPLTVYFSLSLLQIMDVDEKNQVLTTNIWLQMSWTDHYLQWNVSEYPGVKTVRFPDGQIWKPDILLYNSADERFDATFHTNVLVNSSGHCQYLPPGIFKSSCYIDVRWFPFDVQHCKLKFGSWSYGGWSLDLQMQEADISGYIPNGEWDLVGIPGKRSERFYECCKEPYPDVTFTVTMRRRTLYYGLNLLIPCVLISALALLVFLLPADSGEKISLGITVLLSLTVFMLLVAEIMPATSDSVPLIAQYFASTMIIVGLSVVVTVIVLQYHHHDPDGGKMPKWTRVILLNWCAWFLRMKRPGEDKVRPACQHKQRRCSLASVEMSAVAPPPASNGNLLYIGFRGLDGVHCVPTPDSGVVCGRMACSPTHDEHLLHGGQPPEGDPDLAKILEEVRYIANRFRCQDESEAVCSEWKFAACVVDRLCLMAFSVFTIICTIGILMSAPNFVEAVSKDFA

[12] = molecular target: T2, Neuronal acetylcholine receptor subunit alpha-7; experiment: Displacement of [3H]methyllycaconitine from alpha7 nAChR in tsA201 cells co-expressed with Ric3; format: cell-based
Target sequence in this assay (P36544 whole entry): as above

[13] = molecular target: T3, 5-hydroxytryptamine receptor 3A (Homo sapiens, UniProt P46098); experiment: Displacement of [3H]GR65630 from human 5HT3A receptor in HEK293 cells; format: cell-based
T3 sequence (P46098 whole entry): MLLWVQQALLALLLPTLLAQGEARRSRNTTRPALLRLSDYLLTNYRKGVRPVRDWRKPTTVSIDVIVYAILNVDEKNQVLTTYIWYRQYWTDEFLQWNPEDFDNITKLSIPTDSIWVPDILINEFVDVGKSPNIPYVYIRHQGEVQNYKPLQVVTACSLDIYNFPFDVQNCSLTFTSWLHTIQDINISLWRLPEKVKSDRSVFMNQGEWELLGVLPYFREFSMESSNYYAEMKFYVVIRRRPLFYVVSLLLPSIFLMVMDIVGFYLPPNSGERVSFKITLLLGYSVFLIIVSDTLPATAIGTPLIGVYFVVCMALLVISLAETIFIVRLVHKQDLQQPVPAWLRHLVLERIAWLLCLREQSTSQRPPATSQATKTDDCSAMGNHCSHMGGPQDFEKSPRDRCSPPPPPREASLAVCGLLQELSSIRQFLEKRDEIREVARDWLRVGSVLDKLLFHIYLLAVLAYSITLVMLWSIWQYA

[14] = molecular target: T2, Neuronal acetylcholine receptor subunit alpha-7; experiment: Antagonist activity at human alpha-7 nAChR in tsA201 cells coexpressed with Ric3 by FMP assay; format: functional, cell-based
Target sequence in this assay (P36544 whole entry): as the sequence (P36544 whole entry) above

[15] = molecular target: T1, Neuronal acetylcholine receptor; alpha3/beta4; experiment: Antagonist activity at rat alpha3beta4 nAChR expressed in HEK293 cells by FMP assay; format: functional, cell-based, Homo sapiens; conditions: read-out: IC50
[16] = molecular target: T3, 5-hydroxytryptamine receptor 3A; experiment: Antagonist activity at human 5HT3A receptor expressed in HEK293 cells by FMP assay; format: functional, cell-based; conditions: read-out: IC50
cells = format: functional, cell-based; conditions: Homo sapiens, HEK293
[17] = molecular target: T4, Glycine receptor subunit alpha-1 (Homo sapiens, UniProt P23415); experiment: Antagonist activity at human glycine alpha-1 receptor in HEK293 cells by FMP assay; format: functional, cell-based
T4 sequence (P23415 whole entry): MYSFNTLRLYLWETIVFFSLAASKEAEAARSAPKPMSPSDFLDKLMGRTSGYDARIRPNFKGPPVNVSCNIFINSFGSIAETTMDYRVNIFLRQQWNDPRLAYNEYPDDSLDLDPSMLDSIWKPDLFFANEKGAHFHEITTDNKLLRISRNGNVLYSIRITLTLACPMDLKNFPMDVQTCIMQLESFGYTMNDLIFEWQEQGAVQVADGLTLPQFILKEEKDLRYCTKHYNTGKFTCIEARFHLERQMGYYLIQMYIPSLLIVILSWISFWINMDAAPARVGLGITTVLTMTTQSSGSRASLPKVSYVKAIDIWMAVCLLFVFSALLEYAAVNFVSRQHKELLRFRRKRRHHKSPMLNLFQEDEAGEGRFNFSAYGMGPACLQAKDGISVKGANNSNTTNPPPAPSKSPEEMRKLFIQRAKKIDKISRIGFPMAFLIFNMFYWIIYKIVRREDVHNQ

[18] = molecular target: T2, Neuronal acetylcholine receptor subunit alpha-7; experiment: Displacement of [3H]methyllycaconitine from chimeric alpha7nAChR/5HT3A in tsA201 cells; format: cell-based
Target sequence in this assay (P36544 23-502 limits assumed): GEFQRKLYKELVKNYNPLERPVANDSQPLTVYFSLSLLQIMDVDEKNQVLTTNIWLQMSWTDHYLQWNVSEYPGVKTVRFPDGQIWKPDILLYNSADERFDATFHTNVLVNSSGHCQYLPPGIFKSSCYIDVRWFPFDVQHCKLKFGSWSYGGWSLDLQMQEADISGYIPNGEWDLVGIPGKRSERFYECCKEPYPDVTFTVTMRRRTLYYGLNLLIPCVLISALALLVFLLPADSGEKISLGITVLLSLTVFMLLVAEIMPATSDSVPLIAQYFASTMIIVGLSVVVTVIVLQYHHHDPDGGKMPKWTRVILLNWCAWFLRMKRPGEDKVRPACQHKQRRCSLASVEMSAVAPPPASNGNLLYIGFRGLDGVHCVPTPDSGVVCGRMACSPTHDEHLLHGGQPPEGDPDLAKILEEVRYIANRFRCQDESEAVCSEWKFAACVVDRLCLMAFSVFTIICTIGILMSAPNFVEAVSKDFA

[19] = Displacement of [3H]methyllycaconitine from chimeric alpha-7nAChR W55A mutant /5HT3A receptor in tsA201 cells; format: cell-based, Homo sapiens; method in brief: as §1
[20] = Displacement of [3H]methyllycaconitine from chimeric alpha7nAChR W55Y mutant/5HT3A receptor in tsA201 cells; format: cell-based, Homo sapiens; method in brief: as §1
[21] = Displacement of [3H]methyllycaconitine from chimeric alpha7nAChR R79A mutant/5HT3A receptor R79A mutant in tsA201 cells; format: cell-based, Homo sapiens; method in brief: as §1
tsA201 [22] = experiment: Displacement of [3H]methyllycaconitine from chimeric alpha-7nAChR Y93A mutant/5HT3A receptor in tsA201 cells; format: cell-based; conditions: Homo sapiens; method in brief: as §1
[23] = Displacement of [3H]methyllycaconitine from chimeric alpha-7nAChR N107A mutant/5HT3A receptor in tsA201 cells; format: cell-based, Homo sapiens; method in brief: as §1
[24] = Displacement of [3H]methyllycaconitine from chimeric alpha7nAChR K145A mutant/5HT3A receptor in tsA201 cells; format: cell-based, Homo sapiens; method in brief: as §1
[25] = Displacement of [3H]methyllycaconitine from chimeric alpha-7nAChR S148A mutant /5HT3A receptor in tsA201 cells; format: cell-based, Homo sapiens; method in brief: as §1
tsA201 [26] = experiment: Displacement of [3H]methyllycaconitine from chimeric alpha-7nAChR W149A mutant/5HT3A receptor in tsA201 cells; format: cell-based; conditions: Homo sapiens; method in brief: as §1
tsA201 [27] = experiment: Displacement of [3H]methyllycaconitine from chimeric alpha-7nAChR W149Y mutant/5HT3A receptor W149Y mutant in tsA201 cells; format: cell-based; conditions: Homo sapiens; method in brief: as §1
[28] = Displacement of [3H]methyllycaconitine from chimeric alpha-7nAChR S150A mutant/5HT3A receptor in tsA201 cells; format: cell-based, Homo sapiens; method in brief: as §1
[29] = Displacement of [3H]methyllycaconitine from chimeric alpha-7nAChR Y168A mutant/5HT3A receptor in tsA201 cells; format: cell-based, Homo sapiens; method in brief: as §1
tsA201 [30] = experiment: Displacement of [3H]methyllycaconitine from chimeric alpha-7nAChR Y188A mutant/5-HT3A receptor in tsA201 cells; format: cell-based; conditions: Homo sapiens; method in brief: as §1
[31] = Displacement of [3H]methyllycaconitine from chimeric alpha7nAChR Y195A mutant/5HT3A receptor in tsA201 cells; format: cell-based, Homo sapiens; method in brief: as §1
[32] = Displacement of [3H]methyllycaconitine from chimeric alpha-7nAChR Y195F mutant/5HT3A receptor in tsA201 cells; format: cell-based, Homo sapiens; method in brief: as §1
[33] = molecular target: T2, Neuronal acetylcholine receptor subunit alpha-7
Target sequence in this assay (P36544 whole entry): as the sequence (P36544 whole entry) above

[34] = Antagonist activity at human alpha7nAChR W149A mutant co-expressed with human Ric3 in tsA201 cells by FMP assay; format: functional, cell-based

C[N+]12CC[C@@H]3[C@@H]4/C(=C\N5c6ccccc6[C@@]67CC[N+]8(C)CC9=CCO[C@H]([C@@H]([C@H]56)[C@H]9C[C@@H]78)N4c4ccccc4)[C@@H](C[C@@H]31)/C(=C\CO)C2.[I-].[I-] (stereo partly drawn)
Ki [1]: 2.2 µM | pKi [1]: 5.66 | Activity (tsA201 [2]): inactive | Ki [3]: 0.74 µM | pKi [3]: 6.13 | IC50 ([4]; read-out: IC50): 6.6 µM | IC50 ([4]; read-out: pIC50 (converted)): 6.61 µM | IC50 ([5]; read-out: IC50): 8.9 µM | IC50 ([5]; read-out: pIC50 (converted)): 8.91 µM | IC50 ([6]; read-out: IC50): 4.7 µM | IC50 ([6]; read-out: pIC50 (converted)): 4.68 µM | IC50 ([7]; read-out: IC50): 7.1 µM | IC50 ([7]; read-out: pIC50 (converted)): 7.08 µM | pKi ([8]; hek293): < 4 | Ki ([8]; read-out: Ki): > 100 µM | Ki [9]: 30 µM | Ki [10]: > 100 µM | pKi ([10]; hek293): < 4 | Ki ([11]; read-out: Ki): 0.98 µM | Ki ([11]; read-out: pKi (converted)): 1 µM | Ki ([12]; read-out: Ki): 0.62 µM | Ki ([12]; read-out: pKi (converted)): 0.631 µM | Ki [13]: 5.9 µM | IC50 ([14]; read-out: IC50): 2.1 µM | IC50 ([14]; read-out: pIC50 (converted)): 2.09 µM | IC50 [15]: 30 µM | IC50 [16]: 4.2 µM | IC50 (cells; read-out: IC50): > 100 µM | IC50 (cells; read-out: pIC50 (converted)): > 100 µM | IC50 [17]: > 100 µM | pIC50 ([17]; hek293): < 4 | Ki [18]: 0.97 µM | pKi [18]: 6.01 | Ki [19]: 3.1 µM | pKi [19]: 5.51 | Ki [20]: 0.69 µM | pKi [20]: 6.16 | Ki [21]: 1.4 µM | pKi [21]: 5.86 | Activity (tsA201 [22]): inactive | Ki [23]: 1.3 µM | pKi [23]: 5.87 | Ki [24]: 0.89 µM | pKi [24]: 6.05 | Ki [25]: 1 µM | pKi [25]: 5.98 | Activity (tsA201 [26]): inactive | Activity (tsA201 [27]): inactive | Ki [28]: 0.72 µM | pKi [28]: 6.14 | Ki [29]: 1.3 µM | pKi [29]: 5.89 | Activity (tsA201 [30]): inactive | Ki [31]: 6.2 µM | pKi [31]: 5.21 | Ki [32]: 1.3 µM | pKi [32]: 5.9 | IC50 [33]: 1.4 µM and 1.38 µM

CC(=O)OCC[N+](C)(C)C [ACETYLCHOLINE]
EC50 ([4]; read-out: EC50): 81 µM | EC50 ([4]; read-out: pEC50 (converted)): 81.3 µM | EC50 ([34]; read-out: EC50): > 30000 µM | EC50 ([34]; read-out: pEC50 (converted)): > 31600 µM | EC50 ([5]; read-out: EC50): 1500 µM | EC50 ([5]; read-out: pEC50 (converted)): 1580 µM | EC50 ([6]; read-out: EC50): 3900 µM | EC50 ([6]; read-out: pEC50 (converted)): 3890 µM | EC50 ([7]; read-out: EC50): 260 µM | EC50 ([7]; read-out: pEC50 (converted)): 257 µM
